The source of these data is ChEMBL document CHEMBL5120974, “Antitubercular Activity of Novel 2-(Quinoline-4-yloxy)acetamides with Improved Drug-Like Properties” (ACS Med Chem Lett, 2022).

SMILES strings stand for the structures. Converted amounts (≈) assume the structure as drawn.

Common to all, as to format: functional
Assay [1] deals with Mycobacterium tuberculosis. The experiment in a line: Antitubercular activity against Multidrug-resistant Mycobacterium tuberculosis clinical isolate PT2 assessed as bacterial growth inhibition incubated for 7 days by resazurin dye based assay. The note with it: PT2, 168 h, time 7 day.
Assay [2] concerns Mycobacterium tuberculosis. The experiment in a line: Antitubercular activity against Multidrug-resistant Mycobacterium tuberculosis clinical isolate PT12 assessed as bacterial growth inhibition incubated for 7 days by resazurin dye based assay. The note with it: PT12, 168 h, time 7 day. On the technique in general: Resazurin is reduced to fluorescent resorufin, in cell work by metabolically active cells.

Assay [3] concerns Mycobacterium tuberculosis. Kind of assay: Antitubercular activity against Multidrug-resistant Mycobacterium tuberculosis clinical isolate PT20 assessed as bacterial growth inhibition incubated for 7 days by resazurin dye based assay. The note with it: PT20, 168 h, time 7 day.
In assay [4] the test system is Mycobacterium tuberculosis. Kind of assay: Antitubercular activity against Multidrug-resistant Mycobacterium tuberculosis qcrB-T313A mutant assessed as bacterial growth inhibition incubated for 7 days by resazurin dye based assay. As to conditions: time 7 day. Summed up: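 MIC measured against a spontaneous mutant selected for resistance to 2-(quinolin-4-yloxy)acetamides, with a fully sequenced genome and a single qcrB change (ACC to GCC at nucleotide 937, T313A substitution).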

The term MIC denotes the lowest concentration that inhibits growth of the organism. Consider `COc1ccc2nc(C)cc(OCC(=O)Nc3ccc(N4CCCCC4)cc3)c2c1`, for which the minimum inhibitory concentration (MIC) in assay [1] is less than 0.04 µM; in assay [2] it was 0.19 µM (≈ 0.077 µg/mL); in assay [3], less than 0.04 µM; in assay [4], greater than 24.7 µM.
Regarding `CCc1cc(OCC(=O)Nc2ccc(N3CCCCC3)cc2)c2cc(OC)ccc2n1`, the minimum inhibitory concentration (MIC) in assay [1] is less than 0.04 µM; in assay [2], 0.19 µM (≈ 0.0797 µg/mL); in assay [3], less than 0.04 µM; in assay [4], greater than 23.8 µM.
Regarding `NNC(=O)c1ccncc1` [ISONIAZID], the values for the minimum inhibitory concentration (MIC) in assay [2] and in assay [4] were 146 µM (≈ 20 µg/mL) and 2.3 µM (≈ 0.315 µg/mL), respectively.
`CO[C@H]1/C=C/O[C@@]2(C)Oc3c(C)c(O)c4c(O)c(c(/C=N/N5CCN(C)CC5)c(O)c4c3C2=O)NC(=O)/C(C)=C\C=C\[C@H](C)[C@H](O)[C@@H](C)[C@@H](O)[C@@H](C)[C@H](OC(C)=O)[C@@H]1C` [RIFAMPIN]: the MIC in assay [1], in assay [2] and in assay [3] was greater than 48.6 µM throughout.
